Test results from ChEMBL document CHEMBL1629684, “Effects of ravuconazole treatment on parasite load and immune response in dogs experimentally infected with Trypanosoma cruzi” (Antimicrob Agents Chemother, 2010).
Calls of active or inactive are those of the source.

Legend:
[1] = test system: Trypanosoma cruzi; experiment: Antitrypanosomal activity against Trypanosoma cruzi Y infected in mongrel dog assessed as reduction in parasite-induced intrafascicular collagen deposition at 7 mg/kg, po BID after 180 days […]; type: functional, organism-based; design: dose 7 mg/kg
[2] = Half life in mouse; type: ADME, organism-based; details: in vivo
[3] = test system: Canis familiaris; experiment: Toxicity in mongrel dog infected with Trypanosoma cruzi Y assessed as weight loss at 7 mg/kg, po BID for 90 days started 12 to 22 days postinfection measured after 6 months; type: organism-based, Canis lupus familiaris; design: dose 7 mg/kg, route oral; details: in vivo, 4383 h
Outline: (§1)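 Body weight gain, in kg, was recorded for infected dogs 1 day and 6 months after the end of oral b.i.d. treatment. Treated animals were compared with infected untreated and noninfected control groups.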

[4] = test system: Canis familiaris; experiment: Toxicity in mongrel dog infected with Trypanosoma cruzi Berenice-78 assessed as weight loss at 12 mg/kg, po BID for 90 days started 12 to 22 days postinfection measured after 6 months; type: organism-based, Canis lupus familiaris; design: dose 12 mg/kg, route oral; details: in vivo, 4383 h; outline: as §1
[5] = test system: Trypanosoma cruzi; experiment: Antimicrobial activity against Trypanosoma cruzi Y infected in mongrel dog assessed as suppression of microbial proliferation at 12 mg/kg, po BID started 12 to 22 days postinfection measured after 1 day; type: functional, organism-based; design: dose 12 mg/kg
Outline: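 Mongrel dogs, 4 months old, dewormed and vaccinated, were inoculated with 2.0 × 10^3 bloodstream trypomastigotes/kg. Oral b.i.d. (q12h) dosing began 12 to 22 days postinfection, once parasitemia appeared. Dosing ran 90 days at 12 mg/kg and 60 days at 7 mg/kg, with 5 dogs per group. Parasitemia was read by fresh-blood examination of marginal ear vein blood from day 10 of infection until parasites were undetectable.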

[6] = test system: Trypanosoma cruzi; experiment: Antimicrobial activity against Trypanosoma cruzi Y infected in mongrel dog assessed as parasite level in blood of dog at 12 mg/kg, po BID started 12 to 22 days postinfection measured after 6 months by PCR analysis; type: functional
Outline: (§2)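 Blood PCR for T. cruzi on treated dogs (n = 5 per group) at 1 and 6 months posttreatment. Each reaction took 2 μl blood DNA template in Tris-HCl pH 9.0, 75 mM KCl, 3.5 mM MgCl2 and 0.2 mM dNTPs. Cycling was 95°C 5 min, then 2 cycles annealing at 30°C, 33 cycles at 40°C, and 72°C 5 min. Products were run on 6% polyacrylamide and silver stained. Reported as rate of positive animals.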

[7] = test system: Trypanosoma cruzi; experiment: Antimicrobial activity against Trypanosoma cruzi Berenice-78 infected in mongrel dog assessed as parasite level in blood of dog at 12 mg/kg, po BID started 12 to 22 days postinfection measured after 6 months by PCR analysis; type: functional; outline: as §2
[8] = test system: Trypanosoma cruzi; experiment: Antimicrobial activity against Trypanosoma cruzi Y infected in mongrel dog assessed as parasite level in blood of dog at 7 mg/kg, po BID started 12 to 22 days postinfection measured after 30 days by PCR analysis; type: functional; outline: as §2
[9] = test system: Canis familiaris; experiment: Immunostimulatory activity in mongrel dog infected with Trypanosoma cruzi Y assessed as production of antibody IgG at 12 mg/kg, po BID for 90 days measured up to 30 days by ELISA; type: functional, organism-based; design: dose 12 mg/kg; details: Canis lupus familiaris
Outline: (§3)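 Serum was taken before inoculation and then monthly until 6 months posttreatment, and stored at −80°C. ELISA plates were coated with alkaline extract of Y-strain parasites grown to exponential phase in LIT medium. Bound total IgG or IgG2 was detected with peroxidase-labeled anti-dog conjugates and read at 490 nm. Cutoff was the mean absorbance of 10 uninfected dogs plus 2 SD.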

[10] = test system: Canis familiaris; experiment: Immunostimulatory activity in mongrel dog infected with Trypanosoma cruzi Y assessed as production of antibody IgG at 7 mg/kg, po BID for 90 days measured up to 30 days by ELISA; type: functional, organism-based; design: dose 7 mg/kg; details: Canis lupus familiaris; outline: as §3
[11] = test system: Canis familiaris; experiment: Immunostimulatory activity in mongrel dog infected with Trypanosoma cruzi Y assessed as production of antibody IgG2 at 7 mg/kg, po BID for 90 days measured up to 30 days by ELISA; type: functional, organism-based; design: dose 7 mg/kg; details: Canis lupus familiaris; outline: as §3
[12] = test system: Canis familiaris; experiment: Immunostimulatory activity in mongrel dog infected with Trypanosoma cruzi Berenice-78 assessed as production of antibody IgG at 7 mg/kg, po BID for 90 days measured up to 30 days by ELISA; type: functional, organism-based; design: dose 7 mg/kg; details: Canis lupus familiaris; outline: as §3
[13] = test system: Canis familiaris; experiment: Immunostimulatory activity in mongrel dog infected with Trypanosoma cruzi Berenice-78 assessed as production of antibody IgG2 at 7 mg/kg, po BID for 90 days measured up to 30 days by ELISA; type: functional, organism-based; design: dose 7 mg/kg; details: Canis lupus familiaris; outline: as §3
[14] = test system: Canis familiaris; experiment: Toxicity in mongrel dog infected with Trypanosoma cruzi Y assessed as weight loss at po BID for 90 days started 12 to 22 days postinfection measured after 1 day; details: in vivo, 24 h
[15] = test system: Trypanosoma cruzi; experiment: Antitrypanosomal activity against Trypanosoma cruzi Y infected in mongrel dog assessed as reduction in parasite-induced intrafascicular collagen deposition in right atrium at 12 mg/kg, po BID after 180 days; details: Cardiac atrium

## C[C@@H](c1nc(-c2ccc(C#N)cc2)cs1)[C@](O)(Cn1cncn1)c1ccc(F)cc1F [RAVUCONAZOLE]
[1]
  Activity: Active
[2]
  half-life: 4.5 h
[3]
  Activity: Non-toxic
[4]
  Activity: Non-toxic
[5]
  Activity: Non-toxic
[6]
  Activity: 60%
[7]
  Activity: 80%
[8]
  Activity: 40%
[9]
  Activity: Active
[10]
  Activity: Active
[11]
  Activity: Active
[12]
  Activity: Active
[13]
  Activity: Active
[14]
  Activity: Non-toxic
[15]
  Activity: Active
